Data: the M2OR odorant receptor database

Columns and labels:
Conditions in all cases: stereoisomer not certain
UniProt Q7TR71 = biological target: T1, UniProt Q7TR71
T1 sequence (whole entry): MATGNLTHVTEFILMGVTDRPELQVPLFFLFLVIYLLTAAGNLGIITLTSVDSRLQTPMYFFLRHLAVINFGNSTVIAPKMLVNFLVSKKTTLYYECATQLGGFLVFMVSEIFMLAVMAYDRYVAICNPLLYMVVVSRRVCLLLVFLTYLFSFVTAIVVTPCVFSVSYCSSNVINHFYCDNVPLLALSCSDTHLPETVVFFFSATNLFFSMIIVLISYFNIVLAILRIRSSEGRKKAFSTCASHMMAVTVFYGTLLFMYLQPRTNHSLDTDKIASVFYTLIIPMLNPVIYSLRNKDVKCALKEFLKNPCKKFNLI
Summary of the method: (§1)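 Assay methods differ from source to source, frequently being transient luciferase assays in mammalian cell lines. For each receptor–molecule pair, the label responsive (active) applies when the original authors judged the measured signal statistically different from baseline, and non-responsive (inactive) applies otherwise.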

UniProt Q7TR79 = biological target: T2, UniProt Q7TR79
T2 sequence (whole entry): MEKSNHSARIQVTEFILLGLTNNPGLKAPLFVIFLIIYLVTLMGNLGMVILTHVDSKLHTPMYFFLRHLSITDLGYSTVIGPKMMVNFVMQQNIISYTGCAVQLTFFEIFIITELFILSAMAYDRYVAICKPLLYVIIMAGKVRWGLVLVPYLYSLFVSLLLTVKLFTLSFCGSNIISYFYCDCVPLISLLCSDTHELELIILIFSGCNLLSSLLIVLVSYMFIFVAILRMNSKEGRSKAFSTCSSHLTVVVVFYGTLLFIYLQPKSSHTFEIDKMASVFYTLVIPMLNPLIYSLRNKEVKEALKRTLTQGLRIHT
Summary of the method: as §1

UniProt Q7TRA3 = biological target: T3, UniProt Q7TRA3
T3 sequence (whole entry): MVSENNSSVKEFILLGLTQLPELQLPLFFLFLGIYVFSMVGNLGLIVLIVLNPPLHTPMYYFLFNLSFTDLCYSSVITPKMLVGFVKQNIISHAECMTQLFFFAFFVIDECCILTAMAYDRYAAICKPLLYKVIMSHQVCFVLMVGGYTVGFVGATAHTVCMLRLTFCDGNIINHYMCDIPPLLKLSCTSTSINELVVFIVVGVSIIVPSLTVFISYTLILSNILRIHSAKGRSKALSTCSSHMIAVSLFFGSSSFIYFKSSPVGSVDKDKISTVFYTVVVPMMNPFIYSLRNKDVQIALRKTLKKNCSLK
Summary of the method: as §1

UniProt Q7TRE4 = biological target: T4, UniProt Q7TRE4
T4 sequence (whole entry): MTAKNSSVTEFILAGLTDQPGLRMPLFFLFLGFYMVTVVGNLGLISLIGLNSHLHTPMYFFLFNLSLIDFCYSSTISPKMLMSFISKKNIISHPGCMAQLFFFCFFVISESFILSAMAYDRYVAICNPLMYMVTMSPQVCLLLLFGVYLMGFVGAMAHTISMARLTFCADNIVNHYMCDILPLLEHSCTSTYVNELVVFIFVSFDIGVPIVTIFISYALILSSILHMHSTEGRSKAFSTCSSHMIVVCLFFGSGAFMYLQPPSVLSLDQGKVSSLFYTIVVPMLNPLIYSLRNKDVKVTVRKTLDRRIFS
Summary of the method: as §1

UniProt Q7TRW1 = biological target: T5, UniProt Q7TRW1
T5 sequence (whole entry): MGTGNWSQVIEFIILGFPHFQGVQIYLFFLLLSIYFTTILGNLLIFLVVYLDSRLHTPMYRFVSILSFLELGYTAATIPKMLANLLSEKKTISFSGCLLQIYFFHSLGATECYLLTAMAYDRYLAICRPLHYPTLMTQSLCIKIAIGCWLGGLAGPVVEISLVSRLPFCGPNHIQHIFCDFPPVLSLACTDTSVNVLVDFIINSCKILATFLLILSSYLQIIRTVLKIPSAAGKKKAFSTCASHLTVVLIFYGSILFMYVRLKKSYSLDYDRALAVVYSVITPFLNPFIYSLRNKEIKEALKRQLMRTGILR
Summary of the method: as §1

UniProt Q7TRX0 = biological target: T6, UniProt Q7TRX0
T6 sequence (whole entry): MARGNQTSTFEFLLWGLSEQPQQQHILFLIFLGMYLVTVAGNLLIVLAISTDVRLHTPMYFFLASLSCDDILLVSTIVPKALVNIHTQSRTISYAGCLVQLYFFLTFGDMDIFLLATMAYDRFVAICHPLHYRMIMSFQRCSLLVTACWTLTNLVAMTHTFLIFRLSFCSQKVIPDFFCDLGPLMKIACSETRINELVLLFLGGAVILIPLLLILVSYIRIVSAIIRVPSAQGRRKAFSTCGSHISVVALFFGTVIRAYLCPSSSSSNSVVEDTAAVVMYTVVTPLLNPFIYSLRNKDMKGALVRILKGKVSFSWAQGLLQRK
Summary of the method: as §1

UniProt Q8VEU7 = biological target: T7, UniProt Q8VEU7
T7 sequence (whole entry): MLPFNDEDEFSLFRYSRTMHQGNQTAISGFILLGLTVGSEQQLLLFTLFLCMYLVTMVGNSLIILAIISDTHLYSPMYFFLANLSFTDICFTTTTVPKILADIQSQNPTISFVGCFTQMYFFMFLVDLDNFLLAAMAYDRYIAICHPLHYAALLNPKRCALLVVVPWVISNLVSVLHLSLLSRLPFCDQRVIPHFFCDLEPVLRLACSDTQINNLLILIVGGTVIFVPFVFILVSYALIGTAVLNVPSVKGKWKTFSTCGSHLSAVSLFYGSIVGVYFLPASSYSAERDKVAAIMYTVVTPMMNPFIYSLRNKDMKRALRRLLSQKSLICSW
Summary of the method: as §1

UniProt Q8VF05 = biological target: T8, UniProt Q8VF05
T8 sequence (whole entry): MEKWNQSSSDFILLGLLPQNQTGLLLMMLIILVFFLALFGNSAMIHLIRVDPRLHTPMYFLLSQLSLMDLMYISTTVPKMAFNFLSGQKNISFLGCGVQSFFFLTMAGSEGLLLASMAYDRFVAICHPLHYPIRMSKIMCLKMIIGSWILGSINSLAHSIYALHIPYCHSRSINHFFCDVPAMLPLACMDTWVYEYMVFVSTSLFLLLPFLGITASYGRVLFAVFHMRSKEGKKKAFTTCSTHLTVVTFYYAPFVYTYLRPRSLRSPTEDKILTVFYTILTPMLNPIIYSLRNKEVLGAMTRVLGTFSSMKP
Summary of the method: as §1

UniProt Q7TRM0 = biological target: T9, UniProt Q7TRM0
T9 sequence (whole entry): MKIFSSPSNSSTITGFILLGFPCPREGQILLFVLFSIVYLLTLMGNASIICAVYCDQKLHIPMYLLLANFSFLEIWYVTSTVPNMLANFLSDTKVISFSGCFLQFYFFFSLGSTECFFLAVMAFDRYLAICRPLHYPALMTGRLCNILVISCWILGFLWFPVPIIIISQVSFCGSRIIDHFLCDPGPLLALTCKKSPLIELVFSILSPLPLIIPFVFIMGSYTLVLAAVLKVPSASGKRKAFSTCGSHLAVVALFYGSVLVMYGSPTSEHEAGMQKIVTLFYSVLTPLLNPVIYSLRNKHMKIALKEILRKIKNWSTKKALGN
Summary of the method: as §1

UniProt Q7TRN9 = biological target: T10, UniProt Q7TRN9
T10 sequence (whole entry): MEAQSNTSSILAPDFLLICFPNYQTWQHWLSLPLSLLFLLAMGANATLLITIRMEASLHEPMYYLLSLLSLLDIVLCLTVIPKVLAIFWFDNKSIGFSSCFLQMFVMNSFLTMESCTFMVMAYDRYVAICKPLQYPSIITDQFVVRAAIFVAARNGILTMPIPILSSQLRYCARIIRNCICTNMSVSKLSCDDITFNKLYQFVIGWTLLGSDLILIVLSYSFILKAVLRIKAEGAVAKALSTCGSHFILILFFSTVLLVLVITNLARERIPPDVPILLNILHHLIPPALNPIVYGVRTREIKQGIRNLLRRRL
Summary of the method: as §1

UniProt Q7TRR8 = biological target: T11, UniProt Q7TRR8
T11 sequence (whole entry): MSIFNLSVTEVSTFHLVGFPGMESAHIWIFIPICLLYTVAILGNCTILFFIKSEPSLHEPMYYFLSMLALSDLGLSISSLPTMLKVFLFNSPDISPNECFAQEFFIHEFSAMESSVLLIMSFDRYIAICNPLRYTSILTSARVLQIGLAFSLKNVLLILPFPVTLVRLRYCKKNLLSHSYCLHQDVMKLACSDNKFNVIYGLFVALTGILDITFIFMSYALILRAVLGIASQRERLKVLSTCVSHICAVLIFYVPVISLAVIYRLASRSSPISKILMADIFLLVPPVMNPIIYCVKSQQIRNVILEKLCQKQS
Summary of the method: as §1

Measured: odorant receptor agonist call

CCCCC(=O)CC
active: UniProt Q8VF05
not listed: UniProt Q7TRM0 | UniProt Q7TRN9 | UniProt Q7TRR8
inactive: all other assays above

CCCCCCCCO
active: UniProt Q7TRN9
inactive: all other assays above

CCCCCC=O
active: UniProt Q8VF05
not listed: UniProt Q7TRM0 | UniProt Q7TRN9 | UniProt Q7TRR8
inactive: all other assays above

CC(=O)Oc1ccccc1
not listed: UniProt Q7TRM0 | UniProt Q7TRN9 | UniProt Q7TRR8
inactive: all other assays above

CCCCCCOC(C)=O
not listed: UniProt Q7TRM0 | UniProt Q7TRN9 | UniProt Q7TRR8
inactive: all other assays above

CCCCCCC(=O)[O-].[H+]
active: UniProt Q7TRN9
not listed: UniProt Q7TR79 | UniProt Q7TRX0
inactive: all other assays above

c1ccccc1
active: UniProt Q8VF05
not listed: UniProt Q7TRM0 | UniProt Q7TRN9 | UniProt Q7TRR8
inactive: all other assays above

CCCCCCC(C=O)=Cc1ccccc1
inactive: UniProt Q7TR79 | UniProt Q7TRX0

CC(CC=O)CCCC(C)(C)O (stereo not drawn)
inactive: UniProt Q7TR79 | UniProt Q7TRX0

C=CCOC(=O)CCCCCC
not listed: UniProt Q7TRM0 | UniProt Q7TRN9 | UniProt Q7TRR8
inactive: all other assays above

CCC(C(=O)O)c1ccccc1 (stereo not drawn)
inactive: UniProt Q7TR71 | UniProt Q7TRA3 | UniProt Q7TRE4 | UniProt Q7TRW1 | UniProt Q8VEU7 | UniProt Q8VF05

CCCCCCC=CC=O
inactive: UniProt Q7TR79 | UniProt Q7TRX0

CC(=O)C1(C)CC2=C(CCCC2(C)C)CC1C (stereo not drawn)
inactive: UniProt Q7TR79 | UniProt Q7TRX0

CC(C)=C1CCC(C)CC1=O (stereo not drawn)
inactive: UniProt Q7TR79 | UniProt Q7TRX0

O=C(O)CCCCCCCCC(=O)O
inactive: UniProt Q7TR79 | UniProt Q7TRX0

CCOC(=O)CC(C)C
inactive: UniProt Q7TR79 | UniProt Q7TRX0

CCSSCC
inactive: UniProt Q7TR79 | UniProt Q7TRX0

CCCCC=O
inactive: UniProt Q7TR79 | UniProt Q7TRX0

O=C(OCc1ccccc1)c1ccccc1O
inactive: UniProt Q7TR79 | UniProt Q7TRX0

Cc1ccc(C(C)C)cc1
inactive: UniProt Q7TR79 | UniProt Q7TRX0

CCCCCCCC(=O)[O-].[H+]
active: UniProt Q7TRN9
not listed: UniProt Q7TR79 | UniProt Q7TRX0
inactive: all other assays above

COC(OC)c1ccccc1
inactive: UniProt Q7TR79 | UniProt Q7TRX0

CCCCOC(=O)C(C)OC(=O)CCC (stereo not drawn)
inactive: UniProt Q7TR71 | UniProt Q7TRA3 | UniProt Q7TRE4 | UniProt Q7TRW1 | UniProt Q8VEU7 | UniProt Q8VF05

CC=C(C)C=O
inactive: UniProt Q7TR79 | UniProt Q7TRX0

CCCCCCCCCS
not listed: UniProt Q7TRM0 | UniProt Q7TRN9 | UniProt Q7TRR8
inactive: all other assays above
